Experimental data: ChEMBL document CHEMBL1649288, “Fmt bypass in Pseudomonas aeruginosa causes induction of MexXY efflux pump expression” (2009)
In brackets after ≈: the same amount, converted by molar mass.

Columns and labels:
Assay type in all cases: functional
[1] = tested on: Pseudomonas aeruginosa; experiment: Antibacterial activity against Pseudomonas aeruginosa PAO1 CDS6 expressing nfxB A115C, T39P mutant by broth microdilution method
Procedure, shortened: (§1)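 Broth microdilution following standard CLSI guidelines. P. aeruginosa strains were routinely cultured at 37°C in Mueller-Hinton or Luria broth. Where plasmids required selection, media carried gentamicin or tetracycline (100 μg/ml) or carbenicillin (100 μg/ml).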

[2] = tested on: Pseudomonas aeruginosa; experiment: Induction of […] (PA5471) gene expression in wild type Pseudomonas aeruginosa PAO1 NB52019 at 12 ug/ml relative to control
Procedure, shortened: (§2)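 Duplicate P. aeruginosa NB52019 cultures were diluted 1:100 from overnight into 30 ml Luria broth with or without 12 μg/ml drug, shaken at 180 rpm at 37°C to OD600 0.8, and harvested at 15,000 × g for 10 min. Total RNA was purified with a 40-min on-column DNase I step for transcriptional profiling, and treated cultures were compared with untreated ones.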

[3] = tested on: Pseudomonas aeruginosa; experiment: Induction of mexZ (PA2020) gene expression in wild type Pseudomonas aeruginosa PAO1 NB52019 at 12 ug/ml relative to control; procedure, shortened: as §2
[4] = tested on: Pseudomonas aeruginosa; experiment: Antibacterial activity against Pseudomonas aeruginosa PAO1 CDS30 harboring pRC5 by broth microdilution method; procedure, shortened: as §1
[5] = tested on: Pseudomonas aeruginosa; experiment: Antibacterial activity against Pseudomonas aeruginosa PAO1 CDS22 expressing mexAB-oprM folD A424C, T142P mutant by broth microdilution method; procedure, shortened: as §1
[6] = tested on: Pseudomonas aeruginosa; experiment: Antibacterial activity against Pseudomonas aeruginosa PAO1 CDS28 expressing 16-bp deleted fmt at position 833 by broth microdilution method
Procedure, shortened: (§3)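 Broth microdilution MICs run per standard CLSI guidelines; P. aeruginosa strains routinely grown at 37°C in Mueller-Hinton or Luria medium.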

[7] = tested on: Pseudomonas aeruginosa; experiment: Antibacterial activity against Pseudomonas aeruginosa PAO1 CDS1 expressing 14-bp deleted nfxB at base 92 by broth microdilution method; procedure, shortened: as §3
[8] = tested on: Pseudomonas aeruginosa; experiment: Antibacterial activity against Pseudomonas aeruginosa PAO1 CDS30 expressing folD G493T, V165R mutant by broth microdilution method; procedure, shortened: as §1
[9] = tested on: Pseudomonas aeruginosa; experiment: Antibacterial activity against Pseudomonas aeruginosa PAO1 CDS13 expressing mexAB-oprM fmt C127T, R43C mutant by broth microdilution method; procedure, shortened: as §1
[10] = tested on: Pseudomonas aeruginosa; experiment: Antibacterial activity against Pseudomonas aeruginosa PAO1 CDS13 harboring pSW1 by broth microdilution method; procedure, shortened: as §1
[11] = tested on: Pseudomonas aeruginosa; experiment: Antibacterial activity against Pseudomonas aeruginosa PAO1 CDR2 expressing mexAB-oprM and fmt::aacC1 by broth microdilution method; procedure, shortened: as §3
[12] = tested on: Pseudomonas aeruginosa; experiment: Induction of mexY (PA2018) gene expression in wild type Pseudomonas aeruginosa PAO1 NB52019 at 12 ug/ml relative to control; procedure, shortened: as §2
[13] = tested on: Pseudomonas aeruginosa; experiment: Antibacterial activity against Pseudomonas aeruginosa PAO1 CDS28 harboring pSW1 by broth microdilution method; procedure, shortened: as §1
[14] = tested on: Pseudomonas aeruginosa; experiment: Antibacterial activity against Pseudomonas aeruginosa PAO1 NB52021 expressing mexB by broth microdilution method; procedure, shortened: as §3
[15] = tested on: Pseudomonas aeruginosa; experiment: Antibacterial activity against Pseudomonas aeruginosa PAO1 NB52020 expressing mexAB-oprM by broth microdilution method; procedure, shortened: as §1
[16] = tested on: Pseudomonas aeruginosa; experiment: Antibacterial activity against Pseudomonas aeruginosa PAO1 NB52022 expressing mexX by broth microdilution method; procedure, shortened: as §1
[17] = tested on: Pseudomonas aeruginosa; experiment: Antibacterial activity against Pseudomonas aeruginosa PAO1 NB52023 expressing mexB and mexX by broth microdilution method; procedure, shortened: as §3
[18] = tested on: Pseudomonas aeruginosa; experiment: Antibacterial activity against wild type Pseudomonas aeruginosa PAO1 NB52019 by broth microdilution method; procedure, shortened: as §1
[19] = tested on: Pseudomonas aeruginosa; experiment: Induction of oprM (PA0427) gene expression in wild type Pseudomonas aeruginosa PAO1 NB52019 at 12 ug/ml relative to control; procedure, shortened: as §2
[20] = tested on: Pseudomonas aeruginosa; experiment: Antibacterial activity against Pseudomonas aeruginosa PAO1 CDR1 expressing fmt::aacC1 by broth microdilution method; procedure, shortened: as §3
[21] = tested on: Pseudomonas aeruginosa; experiment: Induction of mexX (PA2019) gene expression in wild type Pseudomonas aeruginosa PAO1 NB52019 at 12 ug/ml relative to control; procedure, shortened: as §2
[22] = tested on: Pseudomonas aeruginosa; experiment: Antibacterial activity against Pseudomonas aeruginosa PAO1 CDS22 harboring pRC5 by broth microdilution method; procedure, shortened: as §1

CCCC[C@H](CN(O)C=O)C(=O)N1CCC[C@H]1C(=O)Nc1ccc(F)c[n+]1[O-]
MIC [1]: > 128 mg/L | fold change (FC) [2]: 3.1 | fold change (FC) [3]: 4.8 | MIC [4]: 128 mg/L (≈ 323 µM) | MIC [5]: > 128 mg/L | MIC [6]: > 1020 mg/L | MIC [7]: > 128 mg/L | MIC [8]: > 1020 mg/L | MIC [9]: > 128 mg/L | MIC [10]: 4 mg/L (≈ 10.1 µM) | MIC [11]: > 1020 mg/L | fold change (FC) [12]: 11.7 | MIC [13]: 128 mg/L (≈ 323 µM) | MIC [14]: 64 mg/L (≈ 161 µM) | MIC [15]: 4 mg/L (≈ 10.1 µM) | MIC [16]: 128 mg/L (≈ 323 µM) | MIC [17]: 8 mg/L (≈ 20.2 µM) | MIC [18]: 128 mg/L (≈ 323 µM) | fold change (FC) [19]: 0.78 | MIC [20]: > 1020 mg/L | fold change (FC) [21]: 11.3 | MIC [22]: 4 mg/L (≈ 10.1 µM)
